# Compounds with a hit are over-represented: about 2.7% of the library has one in this group of screens.
# IMP-1 inh-1: blocks Pseudomonas aeruginosa IMP-1 metallo-beta-lactamase | inhibition, % at 5.6 µM | AID 1556 | 290,000 compounds, 0.45% hits | purified IMP-1, nitrocefin hydrolysis, epi-absorbance fluorescence;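 active = inhibition above the mean plus 3 SD of all compounds in the same screening run, cut at about 4.5% in these data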;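 also: 0% = IMP-1 with DMSO and 100% = DMSO wells lacking enzyme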
#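 Assay system: purified IMP-1; Quantity: IMP-1 0.2 nM before substrate addition; Medium: HEPES buffer pH 7.1 with ZnSO4 and Brij 35; Incubation: 15 min enzyme–compound preincubation, then 25 min nitrocefin reaction, 25 °C; Signal: fluorescence quenching readout, ex 480/em 530 nm; Controls: DMSO with and without IMP-1; Repeats: singlicate testing.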
# VIM-2 inh: blocks Pseudomonas aeruginosa VIM-2 metallo-beta-lactamase | purified VIM-2, nitrocefin hydrolysis, epi-absorbance fluorescence | AID 1527 | 290,000 compounds, 0.89% hits | inhibition, % at 5.6 µM;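 active = inhibition above the mean of all tested compounds plus 3 SD, cutoff set per screening run, cut at about 7.5% in these data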;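 also: red hydrolysis product quenches plate fluorescence so inhibitors raise well fluorescence; 0% = enzyme with DMSO and 100% = DMSO without enzyme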
# CTSL1 counter: cathepsin L1 inhibition, PFM18AAP counter-screen. recombinant F. hepatica cathepsin L1, Z-Leu-Arg-MCA fluorescence. inhibition, % at 5.96 µM. AID 1906. 300,000 compounds, 0.49% hits;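 active = inhibition above the mean of all tested compounds plus 3 SD, set per screening campaign, cut at about 17% in these data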;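 also: 0% = plate median of test compound wells and 100% = 1 µM Z-Phe-Ala-diazomethylketone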
# M18AAP inhibitor: PfM18AAP enzyme inhibition; recombinant PfM18AAP, H-Glu-NHMec fluorogenic cleavage; inhibition, % at 7.35 µM; 290,000 compounds, 1.2% hits; AID 1822;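 active = inhibition above the campaign mean inhibition over all tested compounds plus 3 SD, cut at about 28% in these data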;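 also: 0% = plate median of test compound wells and 100% = 2 mM ZnCl2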
# IMP-1 inh-2: IMP-1 inhibition, counter-screen for VIM-2 inhibitors | shares compounds with VIM-2 inh | purified IMP-1, nitrocefin hydrolysis, epi-absorbance fluorescence | inhibition, % at 5.6 µM | 1,300 tested, under 10 active | AID 1856; call rule not given here;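 also: 0% = enzyme with vehicle and 100% = vehicle without enzyme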
# VIM-2 FRET ctr: inhibits VIM-2 in FRET assay to exclude epi-absorbance artifacts; inhibition, % at 5.6 µM; purified VIM-2, CCF2 FRET substrate hydrolysis; shares compounds with VIM-2 inh; 1,300 compounds, 23% hits;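 active = inhibition above the mean of all tested compounds plus 3 SD, cut at about 19% in these data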;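 also: 0% = VIM-2 plus DMSO and 100% = no enzyme wells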
# TEM-1 inh: blocks E. coli TEM-1 beta-lactamase in VIM-2 selectivity screen; 1,300 compounds, 3% hits; Purified TEM-1, nitrocefin hydrolysis, epi-absorbance fluorescence; inhibition, % at 5.6 µM; shares compounds with VIM-2 inh;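 active = inhibition above that campaign's mean inhibition plus 3 SD, cut at about 0.46% in these data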;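 also: 0% = TEM-1 with DMSO and 100% = TEM-1 with 100 µM potassium clavulanate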
# Target sequence (P62593 whole entry, looked up): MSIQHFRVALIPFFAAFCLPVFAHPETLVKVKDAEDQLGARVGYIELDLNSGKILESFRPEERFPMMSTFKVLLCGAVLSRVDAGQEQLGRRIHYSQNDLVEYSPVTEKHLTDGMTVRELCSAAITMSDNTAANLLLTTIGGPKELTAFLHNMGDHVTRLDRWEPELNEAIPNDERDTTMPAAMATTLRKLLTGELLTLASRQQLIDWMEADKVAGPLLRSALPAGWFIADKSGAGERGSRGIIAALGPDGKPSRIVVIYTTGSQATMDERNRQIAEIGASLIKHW
# VIM-2 inh conf: confirmation of P. aeruginosa VIM-2 metallo-beta-lactamase inhibitors; AID 2187; shares compounds with VIM-2 inh; purified VIM-2, nitrocefin hydrolysis, epi-absorbance; 1,300 compounds, 96% hits; inhibition, % at 5.6 µM;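 active = inhibition of the VIM-2 beta-lactamase enzyme above about 11% from the earlier first-round screen, limit read from the data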;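 also: 0% = VIM-2 with DMSO and 100% = buffer wells without enzyme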
# Active calls of the source: *; · = not tested or not shown.
SMILES,IMP-1 inh-1,VIM-2 inh,CTSL1 counter,M18AAP inhibitor,IMP-1 inh-2,VIM-2 FRET ctr,TEM-1 inh,VIM-2 inh conf
NC(=NC(=O)c1ccccc1)N1CCN(C(c2ccccc2)c2ccccc2)CC1,-2,-3,-5,5,·,·,·,·
CCOC(=O)N1CCC(n2c(SCC(=O)c3ccccc3)nc3ccsc3c2=O)CC1,-3,-3,-4,10,·,·,·,·
Cc1sc2ncnc(Oc3ccc(-n4ccnc4)cc3)c2c1C,-2,74*,0,0,-2,-7,-5,85*
COc1ccc(CCN2CC(C(=O)NCCc3cn[nH]c3)CCC2=O)cc1 (configuration not stated),-1,0,3,-4,·,·,·,·
O=C(O)c1[nH]c2ccc(Br)cc2c1CCN1C(=O)c2cccc([N+](=O)[O-])c2C1=O,-2,61*,-1,4,-3,79*,-7,68*
COc1ccc(OC)c(NC(=O)C2CCN(C(=O)C3CC(=O)N(c4ccc(C)cc4)C3)CC2)c1 (configuration not stated),-3,-3,0,-2,·,·,·,·
O=C(Nc1ccc(N2CCN(Cc3ccccc3)CC2)cc1)c1ncn[nH]1,-1,13*,-2,0,-4,-1,-6,25*
CC(=O)Nc1cccc(NC(=O)C(=O)NCC(c2ccco2)N2CCc3ccccc3C2)c1 (configuration not stated),·,·,4,·,·,·,·,·
CCc1nnc2c(NCCc3ccc(OC)c(OC)c3)nc3ccccc3n12,-2,15*,·,1,-2,0,-4,21*
CCN(CC)CCNC(=O)c1cc2c(=O)n(CC)c3ccccc3c2s1,-4,14*,2,-2,-2,-1,-4,21*
Clc1cccc(-c2ccc(/C=N/n3cnnc3)o2)c1Cl,-3,29*,8,5,-3,-8,-5,64*
Cc1ccc(S(=O)(=O)NCCNC(=O)c2ccc(C)nc2)cc1,-2,-2,-2,5,·,·,·,·
Cc1nn2c(N3CCN(CCO)CC3)c3c(nc2c1-c1ccccc1)CCCC3,-3,37*,-2,-3,-4,-4,-7,59*
O=P(O)(O)c1ccccc1OCc1ccccc1,-3,55*,-3,-1,-3,81*,-5,68*
Cn1nc(-c2ccc(C(=O)N3CCN(CCO)CC3)cc2)c2ccccc2c1=O,-4,65*,1,3,-3,2,-6,69*
c1ccc2c(c1)ncn2-c1ccc(-c2ccnc3ncnn23)cc1,-3,30*,-1,2,-2,-10,-3,65*
CCOC(CCn1ccc(O)c(Cc2ccc(Cl)cc2)c1=O)OCC,-4,-3,-4,-2,·,·,·,·
CCCN1CCN(CCCNC(=O)c2cc3c(=O)[nH]c4ccc(C)cc4c3s2)CC1,-4,6,-1,5,·,·,·,·
O=C(NCCOc1ccccc1)C1CCC(=O)N(CCN2CCOCC2)C1 (configuration not stated),-4,-6,0,-4,·,·,·,·
CN1CCN(c2ccc(NC(=O)c3ccc4ccccc4c3)cc2)CC1,-1,25*,-1,-2,-1,-1,-6,34*
Cc1c(Cl)c(-c2n[nH]c(=S)n2-c2ccccc2)nn1C,-5,19*,-3,14,-3,44*,-8,27*
CCN1CCN(c2ccc(NC(=O)c3cc(OC)c(OC)c(OC)c3)cc2)CC1,-4,24*,-1,-12,-4,-2,-5,38*
Cc1ccc2cccc(NC3OC(=O)c4ccccc43)c2n1 (configuration not stated),-1,14*,-7,28*,-3,-3,-7,5
Cc1cc(NCCCn2ccnc2)n2nc(C)c(-c3ccc(Cl)cc3)c2n1,0,50*,6,9,-2,-22,-6,60*
CSc1nnc(-c2ccccc2)n1N,-1,-1,·,0,·,·,·,·
SMILES,IMP-1 inh-1,VIM-2 inh,CTSL1 counter,M18AAP inhibitor,IMP-1 inh-2,VIM-2 FRET ctr,TEM-1 inh,VIM-2 inh conf
CS(=O)(=O)N(CC(=O)N1CCCCCC1)c1cccc([N+](=O)[O-])c1,-3,-5,2,-2,·,·,·,·
Clc1ccc(C2=NN(c3ccccc3)C(c3ccco3)C2)cc1 (configuration not stated),-1,-1,0,6,·,·,·,·
CCCN(CC(=O)Nc1ccccc1C)C(=O)c1ccc2ccccc2n1,·,·,-2,·,·,·,·,·
Cc1ccc(CNC(=O)C2CCN(c3nnc(N4CCCC4=O)s3)CC2)cc1,-7,-4,-12,-4,·,·,·,·
CN1CCN(c2ccc(NC(=O)COc3cccc4ccccc34)cc2)CC1,-3,28*,6,-5,-3,-5,-4,33*
c1ccc(CNc2nc(-c3ccccn3)nc3ccccc23)cc1,0,19*,7,-2,-3,-56,-4,26*
CC(=O)c1ccc(OCc2cc(C(=O)N(C)CCOc3ccc(C)cc3)no2)cc1,-1,-2,4,-5,·,·,·,·
CC(=O)Nc1ccc2sccc2c1,-2,-1,5,-8,·,·,·,·
O=C(c1ccc(Br)o1)N1N=C(c2ccc(Cl)cc2)CC1c1ccco1 (configuration not stated),-2,12*,0,-12,-2,30*,-2,19*
Oc1ccc(-c2n[nH]c(=S)n2-c2ccc3c(c2)OCCO3)cc1,-1,14*,-4,18,-2,33*,-8,20*
COc1cc(NC(=O)c2cc3c(Cl)nc4ccccc4c3s2)cc(OC)c1OC,-2,-2,-2,-10,·,·,·,·
CCN1CCN(c2ccc(NC(=O)COc3ccccc3Cl)cc2)CC1,-2,14*,2,-2,-3,-1,-8,31*
O=C(O)CCC(=O)Nc1ccc(Br)cn1,-2,-2,-1,-2,·,·,·,·
O=C(c1ccccc1)C(Sc1ncn[nH]1)c1ccccc1 (configuration not stated),0,-2,2,10,·,·,·,·
Cc1ccc(-c2nn(C)c(=O)c3ccccc23)cc1S(=O)(=O)NCCN1CCOCC1,-8,14*,-2,5,-3,-1,-5,28*
Cc1c(OC(C)C(=O)NCc2ccccn2)ccc2c3c(c(=O)oc12)CCCC3 (configuration not stated),-4,16*,-6,-3,-3,0,-11,23*
CCOc1cc2nc(-c3ccc(OC)c(OC)c3)nc(NCCCN3CCOCC3)c2cc1OC,0,26*,5,-10,-4,3,-7,49*
COc1cc(CC(=O)OCc2ccccc2F)cc(OC)c1OC,-3,1,-3,4,·,·,·,·

# Screening data as filed in PubChem BioAssay.
